Test results reported in ChEMBL document CHEMBL1800074, “Novel quinoxaline derivatives for in vivo imaging of β-amyloid plaques in the brain” (Bioorg Med Chem Lett, 2011).
Active and inactive are the calls of the source. The calls are words filed in the database; no cut-off is given here.

Key:
[1] = Displacement of [125I]IMPY from amyloid beta (1-42) after 2 hrs by gamma counting
Summary of the method: (§1)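 Competition binding against [125I]IMPY on aggregated Aβ1-42, with inhibition curves built from the test ligand displacing the radioligand.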

[2] = Binding affinity to amyloid beta (1-42) after 2 hrs by gamma counting; summary of the method: as §1
Kidney [3] = assay: Biodistribution in ddY mouse kidney at 37 KBq/100 ul, iv after 60 mins by gamma counting; type: ADME, organism-based; settings: in vivo, 1 h
Summary of the method: (§2)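 Normal ddY mice got an iv injection of the 125I-labelled ligand (no carrier added, radiochemical purity >98%). Organs were collected at 2, 30, 60 and 120 min. Activity is given as % injected dose per gram; stomach is given as % injected dose per organ. Values are the average of five mice ± standard deviation.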

Spleen [4] = assay: Biodistribution in ddY mouse spleen at 37 KBq/100 ul, iv after 2 mins by gamma counting; type: ADME, organism-based; settings: in vivo; summary of the method: as §2
Spleen [5] = assay: Biodistribution in ddY mouse spleen at 37 KBq/100 ul, iv after 30 mins by gamma counting; type: ADME, organism-based; settings: in vivo, 0.5 h; summary of the method: as §2
Blood [6] = assay: Biodistribution in ddY mouse blood at 37 KBq/100 ul, iv after 120 mins by gamma counting; type: ADME, organism-based; settings: in vivo, 2 h; summary of the method: as §2
Heart [7] = assay: Biodistribution in ddY mouse heart at 37 KBq/100 ul, iv after 2 mins by gamma counting; type: ADME, organism-based; settings: in vivo; summary of the method: as §2
Lung [8] = assay: Biodistribution in ddY mouse lung at 37 KBq/100 ul, iv after 2 mins by gamma counting; type: ADME, organism-based; settings: in vivo; summary of the method: as §2
Lung [9] = assay: Biodistribution in ddY mouse lung at 37 KBq/100 ul, iv after 120 mins by gamma counting; type: ADME, organism-based; settings: in vivo, 2 h; summary of the method: as §2
Intestine [10] = assay: Biodistribution in ddY mouse intestine at 37 KBq/100 ul, iv after 30 mins by gamma counting; type: ADME, organism-based; settings: in vivo, 0.5 h; summary of the method: as §2
Brain [11] = assay: Biodistribution in ddY mouse brain at 37 KBq/100 ul, iv after 30 mins by gamma counting; type: ADME, organism-based; settings: in vivo, 0.5 h; summary of the method: as §2
Intestine [12] = assay: Biodistribution in ddY mouse intestine at 37 KBq/100 ul, iv after 120 mins by gamma counting; type: ADME, organism-based; settings: in vivo, 2 h; summary of the method: as §2
Blood [13] = assay: Biodistribution in ddY mouse blood at 37 KBq/100 ul, iv after 60 mins by gamma counting; type: ADME, organism-based; settings: in vivo, 1 h; summary of the method: as §2
Stomach [14] = assay: Biodistribution in ddY mouse stomach assessed per organ at 37 KBq/100 ul, iv after 2 mins by gamma counting; type: ADME, organism-based; settings: in vivo; summary of the method: as §2
Lung [15] = assay: Biodistribution in ddY mouse lung at 37 KBq/100 ul, iv after 60 mins by gamma counting; type: ADME, organism-based; settings: in vivo, 1 h; summary of the method: as §2
Blood [16] = assay: Biodistribution in ddY mouse blood at 37 KBq/100 ul, iv after 2 mins by gamma counting; type: ADME, organism-based; settings: in vivo; summary of the method: as §2
Stomach [17] = assay: Biodistribution in ddY mouse stomach assessed per organ at 37 KBq/100 ul, iv after 60 mins by gamma counting; type: ADME, organism-based; settings: in vivo, 1 h; summary of the method: as §2
Kidney [18] = assay: Biodistribution in ddY mouse kidney at 37 KBq/100 ul, iv after 120 mins by gamma counting; type: ADME, organism-based; settings: in vivo, 2 h; summary of the method: as §2
Liver [19] = assay: Biodistribution in ddY mouse liver at 37 KBq/100 ul, iv after 2 mins by gamma counting; type: ADME, organism-based; settings: in vivo; summary of the method: as §2
Liver [20] = assay: Biodistribution in ddY mouse liver at 37 KBq/100 ul, iv after 60 mins by gamma counting; type: ADME, organism-based; settings: in vivo, 1 h; summary of the method: as §2
Stomach [21] = assay: Biodistribution in ddY mouse stomach assessed per organ at 37 KBq/100 ul, iv after 30 mins by gamma counting; type: ADME, organism-based; settings: in vivo, 0.5 h; summary of the method: as §2
Intestine [22] = assay: Biodistribution in ddY mouse intestine at 37 KBq/100 ul, iv after 60 mins by gamma counting; type: ADME, organism-based; settings: in vivo, 1 h; summary of the method: as §2
Spleen [23] = assay: Biodistribution in ddY mouse spleen at 37 KBq/100 ul, iv after 60 mins by gamma counting; type: ADME, organism-based; settings: in vivo, 1 h; summary of the method: as §2
Stomach [24] = assay: Biodistribution in ddY mouse stomach assessed per organ at 37 KBq/100 ul, iv after 120 mins by gamma counting; type: ADME, organism-based; settings: in vivo, 2 h; summary of the method: as §2
Liver [25] = assay: Biodistribution in ddY mouse liver at 37 KBq/100 ul, iv after 30 mins by gamma counting; type: ADME, organism-based; settings: in vivo, 0.5 h; summary of the method: as §2
Kidney [26] = assay: Biodistribution in ddY mouse kidney at 37 KBq/100 ul, iv after 30 mins by gamma counting; type: ADME, organism-based; settings: in vivo, 0.5 h; summary of the method: as §2
Heart [27] = assay: Biodistribution in ddY mouse heart at 37 KBq/100 ul, iv after 30 mins by gamma counting; type: ADME, organism-based; settings: in vivo, 0.5 h; summary of the method: as §2
Spleen [28] = assay: Biodistribution in ddY mouse spleen at 37 KBq/100 ul, iv after 120 mins by gamma counting; type: ADME, organism-based; settings: in vivo, 2 h; summary of the method: as §2
Blood [29] = assay: Biodistribution in ddY mouse blood at 37 KBq/100 ul, iv after 30 mins by gamma counting; type: ADME, organism-based; settings: in vivo, 0.5 h; summary of the method: as §2
Lung [30] = assay: Biodistribution in ddY mouse lung at 37 KBq/100 ul, iv after 30 mins by gamma counting; type: ADME, organism-based; settings: in vivo, 0.5 h; summary of the method: as §2
Heart [31] = assay: Biodistribution in ddY mouse heart at 37 KBq/100 ul, iv after 60 mins by gamma counting; type: ADME, organism-based; settings: in vivo, 1 h; summary of the method: as §2
Kidney [32] = assay: Biodistribution in ddY mouse kidney at 37 KBq/100 ul, iv after 2 mins by gamma counting; type: ADME, organism-based; settings: in vivo; summary of the method: as §2
Brain [33] = assay: Ratio of drug uptake after 2 mins to drug uptake in 120 mins in ddY mouse brain at 37 KBq/100 ul, iv; type: ADME, organism-based; settings: in vivo
Summary of the method: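 Brain uptake (% injected dose per gram) in normal ddY mice after iv injection of the 125I-labelled ligand. The value is the brain 2 min / brain 120 min ratio, from five mice per time point.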

Intestine [34] = assay: Biodistribution in ddY mouse intestine at 37 KBq/100 ul, iv after 2 mins by gamma counting; type: ADME, organism-based; settings: in vivo; summary of the method: as §2
Brain [35] = assay: Biodistribution in ddY mouse brain at 37 KBq/100 ul, iv after 60 mins by gamma counting; type: ADME, organism-based; settings: in vivo, 1 h; summary of the method: as §2
Brain [36] = assay: Biodistribution in ddY mouse brain at 37 KBq/100 ul, iv after 2 mins by gamma counting; type: ADME, organism-based; settings: in vivo; summary of the method: as §2
Heart [37] = assay: Biodistribution in ddY mouse heart at 37 KBq/100 ul, iv after 120 mins by gamma counting; type: ADME, organism-based; settings: in vivo, 2 h; summary of the method: as §2
Brain [38] = assay: Biodistribution in ddY mouse brain at 37 KBq/100 ul, iv after 120 mins by gamma counting; type: ADME, organism-based; settings: in vivo, 2 h; summary of the method: as §2
Liver [39] = assay: Biodistribution in ddY mouse liver at 37 KBq/100 ul, iv after 120 mins by gamma counting; type: ADME, organism-based; settings: in vivo, 2 h; summary of the method: as §2
[40] = Lipophilicity, log D of the compound; type: physicochemical; settings: octanol/water
[41] = target: Amyloid-beta precursor protein (Homo sapiens) (UniProt P05067); assay: Binding affinity to amyloid beta (1-42) plaque in brain of patient with Alzheimer's disease at 185 KBq/100ul after 1 hr by immunofluorescence staining method; type: tissue-based; settings: tested as the 125I-labelled form
Summary of the method: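 In vitro autoradiography with the 125I-labelled ligand on brain sections from an Alzheimer's disease patient. Plaque presence and distribution were confirmed by immunohistochemical staining with a monoclonal Aβ antibody.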

Mus musculus = species: Mus musculus; assay: Binding affinity to amyloid beta plaque in APP/PS1 transgenic C57BL/6 mouse brain cortex at 185 KBq/100 ul after 1 hr by thioflavin S-fluorescence staining method; type: tissue-based; settings: C57BL6, tested as the 125I-labelled form

Chain of Amyloid-beta precursor protein (Homo sapiens) (P05067 whole entry): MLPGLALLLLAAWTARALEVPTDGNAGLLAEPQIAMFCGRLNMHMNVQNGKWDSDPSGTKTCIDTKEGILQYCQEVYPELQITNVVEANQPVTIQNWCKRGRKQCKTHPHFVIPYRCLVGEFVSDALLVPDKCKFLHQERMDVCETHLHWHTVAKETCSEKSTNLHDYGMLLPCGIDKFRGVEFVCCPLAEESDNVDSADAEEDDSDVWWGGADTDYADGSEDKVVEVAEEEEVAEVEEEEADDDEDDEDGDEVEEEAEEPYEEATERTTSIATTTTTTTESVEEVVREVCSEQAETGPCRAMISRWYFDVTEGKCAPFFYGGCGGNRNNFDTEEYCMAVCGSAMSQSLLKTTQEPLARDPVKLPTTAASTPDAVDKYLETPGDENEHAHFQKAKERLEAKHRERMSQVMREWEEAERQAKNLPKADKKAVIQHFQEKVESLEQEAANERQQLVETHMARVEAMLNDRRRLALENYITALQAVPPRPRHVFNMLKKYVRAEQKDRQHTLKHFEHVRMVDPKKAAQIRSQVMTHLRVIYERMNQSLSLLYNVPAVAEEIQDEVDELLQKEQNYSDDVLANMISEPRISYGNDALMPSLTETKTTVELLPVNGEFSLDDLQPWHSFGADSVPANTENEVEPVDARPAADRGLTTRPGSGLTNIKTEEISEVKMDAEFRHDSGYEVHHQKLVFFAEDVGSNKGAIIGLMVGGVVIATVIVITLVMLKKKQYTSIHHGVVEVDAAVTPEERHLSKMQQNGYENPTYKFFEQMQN

CN(C)c1ccc(-c2cnc3cc(Br)ccc3n2)cc1
Ki [1]: 2.6 nM

CNc1ccc(-c2ccc3cc(OCCOCCOCCF)ccc3c2)cc1
Ki [1]: 3 nM

CNc1ccc2cc(-c3ccc(OCCOCCOCCF)cc3)ccc2c1
Ki [1]: 1.6 nM

CN(C)c1ccc(-c2cn3cc([123I])ccc3n2)cc1
Kd [2]: 0.43 nM

CN(C)c1ccc(-c2cnc3cc([125I])ccc3n2)cc1
Drug uptake (Kidney [3]): 6.68 % ID/g
Drug uptake (Spleen [4]): 5.69 % ID/g
Drug uptake (Spleen [5]): 2.82 % ID/g
Drug uptake (Blood [6]): 1.88 % ID/g
Drug uptake (Heart [7]): 14.91 % ID/g
Drug uptake (Lung [8]): 14.53 % ID/g
Drug uptake (Lung [9]): 1.95 % ID/g
Drug uptake (Intestine [10]): 18.62 % ID/g
Drug uptake (Brain [11]): 5.21 % ID/g
Drug uptake (Intestine [12]): 16.93 % ID/g
Drug uptake (Blood [13]): 2.98 % ID/g
Drug uptake (Stomach [14]): 2.06 %ID
Drug uptake (Lung [15]): 3.53 % ID/g
Drug uptake (Blood [16]): 4.71 % ID/g
Drug uptake (Stomach [17]): 5.39 %ID
Drug uptake (Kidney [18]): 3.96 % ID/g
Drug uptake (Liver [19]): 30.49 % ID/g
Drug uptake (Liver [20]): 12.5 % ID/g
Drug uptake (Stomach [21]): 3.28 %ID
Drug uptake (Intestine [22]): 22.5 % ID/g
Drug uptake (Spleen [23]): 2.22 % ID/g
Drug uptake (Stomach [24]): 8.62 %ID
Drug uptake (Liver [25]): 15.73 % ID/g
Drug uptake (Kidney [26]): 8.76 % ID/g
Drug uptake (Heart [27]): 2.53 % ID/g
Drug uptake (Spleen [28]): 1.17 % ID/g
Drug uptake (Blood [29]): 2.88 % ID/g
Drug uptake (Lung [30]): 3.99 % ID/g
Drug uptake (Heart [31]): 2.17 % ID/g
Drug uptake (Kidney [32]): 19.67 % ID/g
Ratio (Brain [33]): 5.38
Drug uptake (Intestine [34]): 3.43 % ID/g
Drug uptake (Brain [35]): 2.91 % ID/g
Drug uptake (Brain [36]): 6.03 % ID/g
Drug uptake (Heart [37]): 1.22 % ID/g
Drug uptake (Brain [38]): 1.12 % ID/g
Drug uptake (Liver [39]): 7.53 % ID/g
logD [40]: 4.02

Nc1ccc(-c2cnc3cc(I)ccc3n2)cc1
Ki [1]: 10.7 nM

CN(C)c1ccc(-c2cnc3cc(I)ccc3n2)cc1
Activity [41]: Active
Ki [1]: 4.1 nM
Activity (Mus musculus): Active

CNc1ccc(-c2cnc3cc(I)ccc3n2)cc1
Ki [1]: 7.7 nM
